Key:
Cavia porcellus [1] = species: Cavia porcellus; assay: Stimulation of [3H]phosphatidylinositol turnover in synaptoneurosomes at a concentration of 100 uM; format: functional
How it was run: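 Nonfiltered guinea pig cortical synaptoneurosomes prelabeled 60 min at 37 °C with 1 μM [3H]inositol in Krebs–Henseleit buffer under O2/CO2 (95:5). Washed, resuspended with 10 mM LiCl (~1 mg protein/tube). Agonist at 100 μM, 90 min at 37 °C. Stopped by centrifugation, TCA extraction; [3H]inositol phosphates measured in supernatant.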

[2] = biological target: T1, Adrenergic receptor alpha-2 (Homo sapiens, UniProt P08913+P18825+P18089); assay: (§1) Compound was tested for its ability to displace [3H]clonidine form alpha-2 adrenergic receptor site in guinea pig cerebral cortical membranes.; set-up: species or system Cavia porcellus; details: target entry is the homologue from another species
T1 sequence (P08913 whole entry): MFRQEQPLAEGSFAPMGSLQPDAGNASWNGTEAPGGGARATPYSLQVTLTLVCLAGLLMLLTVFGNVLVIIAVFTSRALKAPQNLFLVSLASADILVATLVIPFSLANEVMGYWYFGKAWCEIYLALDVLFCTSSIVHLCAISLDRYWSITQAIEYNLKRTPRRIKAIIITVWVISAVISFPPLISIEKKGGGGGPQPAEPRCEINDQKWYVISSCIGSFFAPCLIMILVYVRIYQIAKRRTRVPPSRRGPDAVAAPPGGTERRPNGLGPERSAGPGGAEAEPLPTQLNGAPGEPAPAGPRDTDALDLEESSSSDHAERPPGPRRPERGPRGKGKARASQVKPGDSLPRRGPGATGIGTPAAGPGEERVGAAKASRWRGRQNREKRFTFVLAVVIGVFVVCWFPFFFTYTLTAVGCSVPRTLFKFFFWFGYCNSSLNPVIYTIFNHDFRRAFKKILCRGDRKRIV
T1 sequence (P18825 whole entry): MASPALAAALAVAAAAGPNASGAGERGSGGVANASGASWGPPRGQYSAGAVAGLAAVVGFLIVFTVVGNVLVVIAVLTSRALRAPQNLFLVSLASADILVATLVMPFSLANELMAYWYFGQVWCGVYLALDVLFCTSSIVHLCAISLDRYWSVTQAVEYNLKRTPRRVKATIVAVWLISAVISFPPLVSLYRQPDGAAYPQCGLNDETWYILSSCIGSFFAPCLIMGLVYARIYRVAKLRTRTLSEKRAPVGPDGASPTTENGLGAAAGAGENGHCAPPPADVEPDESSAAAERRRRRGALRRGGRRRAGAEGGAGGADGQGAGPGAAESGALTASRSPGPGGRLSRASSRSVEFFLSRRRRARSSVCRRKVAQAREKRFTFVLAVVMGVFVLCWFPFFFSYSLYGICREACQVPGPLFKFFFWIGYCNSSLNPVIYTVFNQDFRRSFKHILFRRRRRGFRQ
T1 sequence (P18089 whole entry): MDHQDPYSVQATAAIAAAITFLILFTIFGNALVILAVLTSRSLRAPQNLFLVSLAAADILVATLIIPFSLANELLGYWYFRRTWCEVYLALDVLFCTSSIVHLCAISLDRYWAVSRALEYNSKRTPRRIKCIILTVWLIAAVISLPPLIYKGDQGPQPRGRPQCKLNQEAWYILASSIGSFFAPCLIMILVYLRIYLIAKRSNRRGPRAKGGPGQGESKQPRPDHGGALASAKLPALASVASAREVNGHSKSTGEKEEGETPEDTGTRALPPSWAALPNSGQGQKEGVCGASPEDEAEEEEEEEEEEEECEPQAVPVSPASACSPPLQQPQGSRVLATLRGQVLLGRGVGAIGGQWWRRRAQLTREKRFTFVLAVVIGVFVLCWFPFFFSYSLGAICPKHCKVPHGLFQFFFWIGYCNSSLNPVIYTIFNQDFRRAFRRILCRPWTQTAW
How it was run: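 Guinea pig (male Hartley) cerebral cortex membranes in 50 mM Tris-HCl pH 7.4. […] Ki from IC50 by Cheng-Prusoff; 3–5 experiments or one in triplicate.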

[3] = Compound was tested for its ability to displace [3H]WB-4101 form alpha-1 adrenergic receptor site in guinea pig cerebral cortical membranes.; set-up: species or system Cavia porcellus
How it was run: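 Guinea pig (male Hartley) cerebral cortex membranes in 50 mM Tris-HCl pH 7.4, ~0.9–1.2 mg protein/mL. […] Ki from IC50 by Cheng-Prusoff; 3–5 experiments or one in triplicate.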

Cavia porcellus [4] = species: Cavia porcellus; assay: Compound was evaluated for its agonist potency by measurement of potentiation of 2-chloroadenosine stimulation of cyclic AMP accumulation in guinea pig cerebral cortical synaptoneurosomal preparations.; format: functional
[5] = Compound was tested for its ability to displace [3H]-prazosin form alpha-1 adrenergic receptor site in guinea pig cerebral cortical membranes.; set-up: species or system Cavia porcellus
How it was run: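 Guinea pig (male Hartley) cerebral cortex membranes, homogenised and washed in 50 mM Tris-HCl pH 7.4, ~0.9–1.2 mg protein/mL. 0.5 nM [3H]prazosin (Kd 0.5 nM), 30 min at 30 °C; nonspecific with 10 μM phentolamine. Ki from IC50 by Cheng-Prusoff; 3–5 experiments or one in triplicate.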

Cavia porcellus [6] = species: Cavia porcellus; assay: Compound was evaluated for its agonist potency by measurement of contraction of guinea pig aortic strips; format: functional; details: Aorta
How it was run: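 Cumulative concentration-response, 3–200 μM in 2–3-fold steps. Isometric tension recorded; EC50 = concentration giving half of maximal contraction to supramaximal (-)-NE (30–50 μM), measured before and after each curve.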

[7] = biological target: T1, Adrenergic receptor alpha-2; assay: as §1; set-up: species or system Cavia porcellus; details: target entry is the homologue from another species; remark: listed apart in the source
How it was run: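 Guinea pig (male Hartley) cerebral cortex membranes in 50 mM Tris-HCl pH 7.4. Ki from IC50 by Cheng-Prusoff; 3–5 experiments or one in triplicate.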

CNCC(O)c1cc(O)ccc1F (racemic)
Control (Cavia porcellus [1]): 162% | Ki [2]: 0.23 µM | Ki [3]: 1.3 µM | EC50 (Cavia porcellus [4]): 4 µM | Ki [5]: 2.1 µM | EC50 (Cavia porcellus [6]): 11 µM

CNCC(O)c1ccc(F)c(O)c1 (racemic)
Control (Cavia porcellus [1]): 136% | Ki [2]: 1 µM | Ki [3]: 3.7 µM | EC50 (Cavia porcellus [4]): 35 µM | Ki [5]: 10 µM | EC50 (Cavia porcellus [6]): 39 µM

CNC[C@H](O)c1cccc(O)c1 [PHENYLEPHRINE]
Control (Cavia porcellus [1]): 161% | Ki [3]: 2.5 µM | EC50 (Cavia porcellus [4]): 26 µM | EC50 (Cavia porcellus [6]): 27 µM

CNCC(O)c1cccc(O)c1F (racemic)
Control (Cavia porcellus [1]): 134% | Ki [7]: 1.2 µM | Ki [3]: 6.6 µM | EC50 (Cavia porcellus [4]): 40 µM | Ki [5]: 17 µM | EC50 (Cavia porcellus [6]): 105 µM

From ChEMBL document CHEMBL1123239, “Synthesis and adrenergic activity of ring-fluorinated phenylephrines” (J Med Chem, 1986)
